Here are results for five compounds from ChEMBL document CHEMBL2424622, “Development of amino-pyrimidine inhibitors of c-Jun N-terminal kinase (JNK): kinase profiling guided optimization of a 1,2,3-benzotriazole lead” (Bioorg Med Chem Lett, 2013).

The target of test [1] is Cyclin-dependent kinase 8 (Homo sapiens) (UniProt P49336). Kind of test: Competitive binding affinity to CDK8 (unknown origin) at 10 uM in presence of ATP relative to control.
Test [2] addresses Serine/threonine-protein kinase 10 (Homo sapiens) (UniProt O94804). The test is described as follows: Competitive binding affinity to LOK (unknown origin) at 10 uM in presence of ATP relative to control.
For test [3], the target named is Mitogen-activated protein kinase 7 (Homo sapiens, UniProt Q13164). Kind of test: Competitive binding affinity to ERK5 (unknown origin) at 10 uM in presence of ATP relative to control.
The target in test [4] is T1, Serine/threonine-protein kinase 4 (Homo sapiens) (UniProt Q13043).
T1 sequence (whole entry): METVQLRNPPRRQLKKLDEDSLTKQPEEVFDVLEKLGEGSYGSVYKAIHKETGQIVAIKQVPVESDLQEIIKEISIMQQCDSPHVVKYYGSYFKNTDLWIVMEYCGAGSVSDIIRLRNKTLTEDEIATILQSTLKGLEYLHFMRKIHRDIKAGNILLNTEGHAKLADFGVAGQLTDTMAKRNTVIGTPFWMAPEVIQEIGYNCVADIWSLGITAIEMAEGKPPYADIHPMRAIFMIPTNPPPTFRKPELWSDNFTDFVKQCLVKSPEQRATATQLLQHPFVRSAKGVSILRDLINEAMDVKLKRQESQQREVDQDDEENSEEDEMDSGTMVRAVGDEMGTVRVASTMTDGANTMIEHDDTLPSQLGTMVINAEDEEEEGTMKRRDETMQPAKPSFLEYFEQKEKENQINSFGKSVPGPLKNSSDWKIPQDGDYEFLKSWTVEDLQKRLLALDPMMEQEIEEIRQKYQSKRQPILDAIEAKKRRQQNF
Kind of test: Competitive binding affinity to MST1 (unknown origin) at 10 uM in presence of ATP relative to control.

The target in test [5] is T2, Serine/threonine-protein kinase BRSK1 (Homo sapiens) (UniProt Q8TDC3).
T2 sequence (whole entry): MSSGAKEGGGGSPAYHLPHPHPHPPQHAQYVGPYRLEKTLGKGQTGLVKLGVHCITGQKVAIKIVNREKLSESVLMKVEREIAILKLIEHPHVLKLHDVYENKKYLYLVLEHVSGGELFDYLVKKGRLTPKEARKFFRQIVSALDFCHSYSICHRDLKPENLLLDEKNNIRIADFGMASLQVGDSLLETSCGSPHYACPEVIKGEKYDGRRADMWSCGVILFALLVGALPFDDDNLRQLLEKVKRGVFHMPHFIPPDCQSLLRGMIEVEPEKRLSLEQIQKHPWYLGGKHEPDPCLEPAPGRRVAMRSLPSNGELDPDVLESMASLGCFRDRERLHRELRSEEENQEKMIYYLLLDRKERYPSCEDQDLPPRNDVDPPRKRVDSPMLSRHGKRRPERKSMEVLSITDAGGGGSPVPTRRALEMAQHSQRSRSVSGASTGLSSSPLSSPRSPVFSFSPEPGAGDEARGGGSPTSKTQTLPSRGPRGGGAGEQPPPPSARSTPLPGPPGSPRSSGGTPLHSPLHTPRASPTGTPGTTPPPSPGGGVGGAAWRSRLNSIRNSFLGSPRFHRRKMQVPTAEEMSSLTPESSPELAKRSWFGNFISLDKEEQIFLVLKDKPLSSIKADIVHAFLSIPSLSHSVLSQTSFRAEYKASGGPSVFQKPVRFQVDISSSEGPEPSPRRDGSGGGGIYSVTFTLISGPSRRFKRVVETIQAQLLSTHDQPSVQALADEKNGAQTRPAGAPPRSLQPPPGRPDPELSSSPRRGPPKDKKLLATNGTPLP
Kind of test: Competitive binding affinity to BRSK1 (unknown origin) at 10 uM in presence of ATP relative to control.

In test [6] the target is T3, Mitogen-activated protein kinase kinase kinase kinase 3 (Homo sapiens) (UniProt Q8IVH8).
T3 sequence (whole entry): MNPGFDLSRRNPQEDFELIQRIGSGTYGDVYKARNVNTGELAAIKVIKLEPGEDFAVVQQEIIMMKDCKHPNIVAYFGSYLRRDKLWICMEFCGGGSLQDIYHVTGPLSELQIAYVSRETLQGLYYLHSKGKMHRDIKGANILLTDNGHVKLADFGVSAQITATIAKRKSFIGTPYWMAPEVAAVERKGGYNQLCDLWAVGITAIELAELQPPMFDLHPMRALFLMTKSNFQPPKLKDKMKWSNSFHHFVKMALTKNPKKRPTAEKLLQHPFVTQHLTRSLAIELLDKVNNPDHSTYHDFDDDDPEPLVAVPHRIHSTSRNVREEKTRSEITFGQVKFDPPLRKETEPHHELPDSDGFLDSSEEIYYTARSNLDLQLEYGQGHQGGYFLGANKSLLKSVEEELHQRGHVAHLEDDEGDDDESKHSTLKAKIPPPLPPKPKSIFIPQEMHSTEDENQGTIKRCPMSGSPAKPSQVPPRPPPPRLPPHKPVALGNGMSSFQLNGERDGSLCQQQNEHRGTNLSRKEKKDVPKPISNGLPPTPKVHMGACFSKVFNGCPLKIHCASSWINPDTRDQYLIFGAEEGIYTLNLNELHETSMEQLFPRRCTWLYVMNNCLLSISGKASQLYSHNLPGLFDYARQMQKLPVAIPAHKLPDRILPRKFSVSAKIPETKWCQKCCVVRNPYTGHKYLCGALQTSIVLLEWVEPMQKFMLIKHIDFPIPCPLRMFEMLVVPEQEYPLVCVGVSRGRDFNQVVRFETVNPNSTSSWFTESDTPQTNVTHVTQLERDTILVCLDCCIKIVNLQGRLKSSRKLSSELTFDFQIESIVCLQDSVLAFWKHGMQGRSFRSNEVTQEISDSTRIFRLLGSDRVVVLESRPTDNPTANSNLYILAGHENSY
The test is described as follows: Competitive binding affinity to MAP4K3 (unknown origin) at 10 uM in presence of ATP relative to control.

The target in test [7] is Serine/threonine-protein kinase MARK1 (Homo sapiens) (UniProt Q9P0L2). The test is described as follows: Competitive binding affinity to MARK1 (unknown origin) at 10 uM in presence of ATP relative to control. Put shortly:
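In vitro ATP-site competition binding assay, part of profiling against a diverse panel of 128 kinases. Each compound was tested at a single concentration of 10 µM. Kinome selectivity was summarized as S15 selectivity scores.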

Test [8] has as its target Casein kinase I isoform delta (Homo sapiens) (UniProt P48730). The test is described as follows: Competitive binding affinity to CSNK1D (unknown origin) at 10 uM in presence of ATP relative to control.
For test [9], the target named is Casein kinase II subunit alpha' (Homo sapiens) (UniProt P19784). The test is described as follows: Competitive binding affinity to CSNK2A2 (unknown origin) at 10 uM in presence of ATP relative to control. Put shortly:
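In vitro ATP-site competition binding assay across a diverse panel of 128 kinases, with each compound tested at a single concentration. Kinase binding is expressed relative to control.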

For test [10], the target named is Mitogen-activated protein kinase kinase kinase kinase 4 (Homo sapiens) (UniProt O95819). Kind of test: Competitive binding affinity to MAP4K4 (unknown origin) at 10 uM in presence of ATP relative to control.

Each structure is given as a SMILES string. Bounds are passed on as bounds.

What is called inhibition is the change of the read-out against control, counted positive when it falls. With `O[C@H]1CC[C@H](Nc2nccc(-n3ccc4ccccc43)n2)CC1`, the inhibition in [1], in [2], in test [3], in test [4], in [5] and in test [6] was below 50% in each case. Further, the inhibition in test [7] is below 50%; in test [8], 91%; in [9], below 50%; in [10], below 50%.
On to `O[C@H]1CC[C@H](Nc2nccc(-n3nnc4ccccc43)n2)CC1`, for which the inhibition was 82% in test [1]; below 50% in test [2]; 100% in test [3]; below 50% in [4]; below 50% in [5]; below 50% in [6]. The inhibition in test [7] is below 50%; in [8], 100%; in [9] it was below 50%; in test [10], below 50%.
For `CS(=O)(=O)CCCOc1cccc2c1ccn2-c1ccnc(N[C@H]2CC[C@H](C(=O)N3CCC(O)CC3)CC2)n1`, the inhibition in test [3] is above 85%.
As to `O[C@H]1CC[C@H](Nc2nccc(-n3ncc4ccccc43)n2)CC1`, the inhibition in [1] was below 50%; in [2], below 50%; in test [3], 79%; in [4], below 50%; in [5], below 50%; in test [6], below 50%. Besides, the inhibition in test [7] is below 50%; in test [8] it was 96%; in test [9], 86%; in [10] it was 64%.
Consider `O[C@H]1CC[C@H](Nc2nccc(-c3n[nH]c4ccccc34)n2)CC1`, for which the inhibition in test [2] was 88%; in test [6] it was 97%; in [7] it was 66%; in [8] it was 100%; in test [9], 98%; in test [10], 95%.
